ChEMBL document CHEMBL1955778, “Design and synthesis of novel 7-aminoquinazoline derivatives: antitumor and anticonvulsant activities” (Bioorg Med Chem Lett, 2012)

Legend:
[1] = tested on: Mus musculus; assay: Anticonvulsant activity in mouse assessed as protection against maximal electroshock-induced seizure at 1 mmol/kg, ip administered 30 min prior to maximal electroshock-challenge measured after 60 mins relative to control; format: functional
[2] = tested on: Mus musculus; assay: Anticonvulsant activity in mouse assessed as protection against pentylenetetrazol-induced seizure at 1 mmol/kg, ip administered 30 min prior to pentylenetetrazol-challenge measured after 60 mins relative to control; format: functional
[3] = tested on: Mus musculus; assay: Anticonvulsant activity in mouse assessed as protection against strychnine-induced seizure at 1 mmol/kg, ip administered 30 min prior to strychnine-challenge measured after 60 mins relative to control; format: functional
[4] = tested on: BT-549; assay: Growth inhibition of human BT549 cells at 10 uM relative to control; format: functional; details: read-out: GI
In short: (§1)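 Each cell line in a 60-line human tumour panel exposed to one 10 μM concentration. Growth inhibition percentage computed as 100 minus the percentage activity relative to control.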

[5] = tested on: RPMI-8226; assay: Growth inhibition of human RPMI8226 cells at 10 uM relative to control; format: functional; details: read-out: GI; in short: as §1
[6] = tested on: LOX IMVI; assay: Growth inhibition of human LOXIMVI cells at 10 uM relative to control; format: functional; details: read-out: GI; in short: as §1
[7] = tested on: U-251; assay: Growth inhibition of human U251 cells at 10 uM relative to control; format: functional; details: read-out: GI
In short: (§2)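 Single-dose screen across the 60-cell-line human tumor panel at 10 μM. Growth inhibition is reported as a percentage, taken as 100 minus the % growth relative to untreated control.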

[8] = tested on: MDA-MB-435; assay: Growth inhibition of human MDA-MB-435 cells at 10 uM relative to control; format: functional; details: read-out: GI; in short: as §1
[9] = tested on: UACC-62; assay: Growth inhibition of human UACC62 cells at 10 uM relative to control; format: functional; details: read-out: GI; in short: as §2
[10] = tested on: K562; assay: Growth inhibition of human K562 cells at 10 uM relative to control; format: functional; details: read-out: GI; in short: as §1
[11] = tested on: SF-295; assay: Growth inhibition of human SF295 cells at 10 uM relative to control; format: functional; details: read-out: GI; in short: as §1
[12] = tested on: A498; assay: Growth inhibition of human A498 cells at 10 uM relative to control; format: functional; details: read-out: GI; in short: as §1
[13] = tested on: EKVX; assay: Growth inhibition of human EKVX cells at 10 uM relative to control; format: functional; details: read-out: GI; in short: as §1
[14] = tested on: T47D; assay: Growth inhibition of human T47D cells at 10 uM relative to control; format: functional; details: read-out: GI; in short: as §2
[15] = tested on: MOLT-4; assay: Growth inhibition of human MOLT4 cells at 10 uM relative to control; format: functional; details: read-out: GI; in short: as §1
[16] = tested on: HT-29; assay: Growth inhibition of human HT-29 cells at 10 uM relative to control; format: functional; details: read-out: GI; in short: as §1
[17] = tested on: HL-60(TB); assay: Growth inhibition of human HL-60(TB) cells at 10 uM relative to control; format: functional; details: read-out: GI
In short: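 Single-dose screen at 10 μM across the 60-cell-line tumour panel. Percent growth inhibition = 100 minus percent growth activity relative to untreated control.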

[18] = tested on: SR; assay: Growth inhibition of human SR cells at 10 uM relative to control; format: functional; details: read-out: GI; in short: as §2
[19] = tested on: CCRF-CEM; assay: Growth inhibition of human CCRF-CEM cells at 10 uM relative to control; format: functional; details: read-out: GI; in short: as §1
[20] = tested on: Mus musculus; assay: Anticonvulsant activity in mouse assessed as protection against picrotoxin-induced seizure at 1 mmol/kg, ip administered 30 min prior to picrotoxin-challenge measured after 60 mins relative to control; format: functional
[21] = tested on: Mus musculus; assay: Anticonvulsant activity in ip dosed mouse assessed as protection against pentylenetetrazol-induced seizure administered 30 min prior to pentylenetetrazol-challenge measured after 60 mins; format: functional
In short: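 Mice received several doses for quantification. ED50 taken as the dose protecting 50% of mice against pentylenetetrazol-induced seizures.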

[22] = tested on: ACHN; assay: Growth inhibition of human ACHN cells at 10 uM relative to control; format: functional; details: read-out: GI; in short: as §1
[23] = tested on: A549; assay: Growth inhibition of human A549 cells at 10 uM relative to control; format: functional; details: read-out: GI; in short: as §1
[24] = tested on: UO-31; assay: Growth inhibition of human UO31 cells at 10 uM relative to control; format: functional; details: read-out: GI; in short: as §2
[25] = tested on: SK-MEL-28; assay: Growth inhibition of human SK-MEL-28 cells at 10 uM relative to control; format: functional; details: read-out: GI; in short: as §1
[26] = Toxicity in ip dose mouse assessed as mortality; format: organism-based; details: in vivo
In short: (§3)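 In mice, LD50 is the dose causing 50% mortality. ED50 is the dose protecting 50% of mice against pentylenetetrazole-induced seizures. Therapeutic index = LD50/ED50.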

[27] = tested on: SNB-19; assay: Growth inhibition of human SNB19 cells at 10 uM relative to control; format: functional; details: read-out: GI; in short: as §2
[28] = tested on: SK-MEL-5; assay: Growth inhibition of human SK-MEL-5 cells at 10 uM relative to control; format: functional; details: read-out: GI; in short: as §1
[29] = tested on: HCT-15; assay: Growth inhibition of human HCT15 cells at 10 uM relative to control; format: functional; details: read-out: GI; in short: as §1
[30] = tested on: OVCAR-3; assay: Growth inhibition of human OVCAR3 cells at 10 uM relative to control; format: functional; details: read-out: GI; in short: as §1
[31] = tested on: CAKI-1; assay: Growth inhibition of human CAKI-1 cells at 10 uM relative to control; format: functional; details: read-out: GI; in short: as §1
[32] = tested on: PC-3; assay: Growth inhibition of human PC3 cells at 10 uM relative to control; format: functional; details: read-out: GI; in short: as §1
[33] = tested on: Malme-3M; assay: Growth inhibition of human MALME-3M cells at 10 uM relative to control; format: functional; details: read-out: GI; in short: as §1
[34] = tested on: SF-539; assay: Growth inhibition of human SF539 cells at 10 uM relative to control; format: functional; details: read-out: GI; in short: as §1
[35] = tested on: SW-620; assay: Growth inhibition of human SW620 cells at 10 uM relative to control; format: functional; details: read-out: GI; in short: as §2
[36] = Neurotoxicity in ip dosed mouse assessed as impaired motor coordination administered 30 mins prior to test by chimney test; format: toxicity, organism-based; details: in vivo
In short: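 Mice, Chimney test. TD50 is the dose that produces minimal neurological toxicity (impaired motor coordination) in 50% of animals, estimated from testing at several doses.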

[37] = tested on: OVCAR-5; assay: Growth inhibition of human OVCAR5 cells at 10 uM relative to control; format: functional; details: read-out: GI; in short: as §1
[38] = tested on: SNB-75; assay: Growth inhibition of human SNB75 cells at 10 uM relative to control; format: functional; details: read-out: GI; in short: as §2
[39] = tested on: UACC-257; assay: Growth inhibition of human UACC257 cells at 10 uM relative to control; format: functional; details: read-out: GI; in short: as §2
[40] = tested on: MCF7; assay: Growth inhibition of human MCF7 cells at 10 uM relative to control; format: functional; details: read-out: GI; in short: as §1
[41] = Therapeutic index, ratio of LD50 for mouse to ED50 for pentylenetetrazol-induced seizure in mouse; format: organism-based; details: in vivo, read-out: Ratio LD50/ED50; in short: as §3
[42] = species: Mus musculus; assay: Protective index, ratio of TD50 for mouse to ED50 for pentylenetetrazol-induced seizure in mouse; format: functional
In short: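 Mice. Index is TD50/ED50. TD50 is the dose causing minimal neurological toxicity in 50% of mice in the Chimney test. ED50 is the dose protecting 50% of mice against pentylenetetrazole-induced seizures. Both are estimated from testing at several doses.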

[43] = tested on: KM12; assay: Growth inhibition of human KM12 cells at 10 uM relative to control; format: functional; details: read-out: GI; in short: as §1

## Cc1ccc(S(=O)(=O)Nc2ccc3c(=O)n(-c4ccccc4C)c(C)nc3c2)cc1
[1]
  Activity: 0%
[2]
  Activity: 66%
[3]
  Activity: 0%

## Cc1ccccc1-n1c(C)nc2cc(/N=C/c3ccco3)ccc2c1=O
[1]
  Activity: 50%
[2]
  Activity: 0%
[3]
  Activity: 0%

## Cc1ccccc1-n1c(C)nc2cc(NC(=O)c3cccs3)ccc2c1=O
[4]
  inhibition of growth at 10 µM: 8%
[5]
  inhibition of growth at 10 µM: 8%
[6]
  inhibition of growth at 10 µM: 4.2%
[7]
  inhibition of growth at 10 µM: 12%
[8]
  inhibition of growth at 10 µM: 6%
[9]
  inhibition of growth at 10 µM: 8%
[10]
  inhibition of growth at 10 µM: 12.8%
[11]
  inhibition of growth at 10 µM: 6%
[12]
  inhibition of growth at 10 µM: 9%
[13]
  inhibition of growth at 10 µM: 11%
[14]
  inhibition of growth at 10 µM: 7.8%
[15]
  inhibition of growth at 10 µM: 25.6%
[16]
  inhibition of growth at 10 µM: 11%
[17]
  inhibition of growth at 10 µM: 19.2%
[18]
  inhibition of growth at 10 µM: 21%
[19]
  inhibition of growth at 10 µM: 12.2%

## Cc1ccccc1-n1c(C)nc2cc(/N=C/c3ccccc3)ccc2c1=O
[1]
  Activity: 50%
[2]
  Activity: 0%
[3]
  Activity: 0%

## Cc1ccccc1-n1c(C)nc2cc(-n3c(C)nc4ccccc4c3=O)ccc2c1=O
[20]
  Activity: 0%
[1]
  Activity: 100%
[2]
  Activity: 0%
[3]
  Activity: 0%

## CCOC(=O)Nc1ccc2c(=O)n(-c3ccccc3C)c(C)nc2c1
[21]
  ED50: 740 µmol/kg
[4]
  inhibition of growth at 10 µM: 3.5%
[22]
  inhibition of growth at 10 µM: 4%
[23]
  inhibition of growth at 10 µM: 3%
[24]
  inhibition of growth at 10 µM: 24.1%
[5]
  inhibition of growth at 10 µM: 6.5%
[25]
  inhibition of growth at 10 µM: 1.72%
[26]
  LD50: 1930 µmol/kg
[27]
  inhibition of growth at 10 µM: 5.7%
[28]
  inhibition of growth at 10 µM: 2.4%
[29]
  inhibition of growth at 10 µM: 6.4%
[30]
  inhibition of growth at 10 µM: 3.8%
[7]
  inhibition of growth at 10 µM: 4.5%
[8]
  inhibition of growth at 10 µM: 41.6%
[31]
  inhibition of growth at 10 µM: 5.3%
[1]
  Activity: 100%
[9]
  inhibition of growth at 10 µM: 15.8%
[10]
  inhibition of growth at 10 µM: 6.2%
[32]
  inhibition of growth at 10 µM: 11.2%
[33]
  inhibition of growth at 10 µM: 5.4%
[34]
  inhibition of growth at 10 µM: 17.2%
[35]
  inhibition of growth at 10 µM: 2%
[36]
  TD50 at 0.5 h: 1780 µmol/kg
[37]
  inhibition of growth at 10 µM: 3.2%
[38]
  inhibition of growth at 10 µM: 21.3%
[12]
  inhibition of growth at 10 µM: 4%
[13]
  inhibition of growth at 10 µM: 11.6%
[39]
  inhibition of growth at 10 µM: 7%
[40]
  inhibition of growth at 10 µM: 5%
[41]
  selectivity ratio: 2.6
[16]
  inhibition of growth at 10 µM: 7.8%
[42]
  Ratio TD50/ED50: 2.4
[2]
  Activity: 100%
[43]
  inhibition of growth at 10 µM: 12%
[3]
  Activity: 0%
[18]
  inhibition of growth at 10 µM: 24.1%
[19]
  inhibition of growth at 10 µM: 2.2%
